Measured values taken from ChEMBL document CHEMBL1137018 (Antimicrob Agents Chemother, 2007).
One block for each compound: values may come before it.

Columns and labels:
[1] = AUC (0 to 12 hrs) in human at 400 mg, po bid from day 11 to day 20 pretreated with voriconazole 400 mg, po bid on day 1 and 200 mg, po bid on day 2 and 3 followed by washout from day 4 to day 10 followed by 400 mg, po of drug coadministered with voriconazole 200 mg, po from day 21 to day 30; format: ADME, organism-based; design: time < 12 hr, dose 400 mg, route oral; conditions: plasma
Outline: (§1)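 Blood (7 ml) drawn on days 20 and 30 at 0.5–12 h postdose, centrifuged at 1,700 x g about 10 min at about 4°C, plasma stored at about –20°C. Validated LC/MS/MS assay; noncompartmental analysis, with Cmax and Tmax read directly from concentration-time data.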

[2] = Tmax in human at 400 mg, po bid from day 11 to day 20 pretreated with voriconazole 400 mg, po bid on day 1 and 200 mg, po bid on day 2 and 3 followed by washout from day 4 to day 10 followed by 400 mg, po of drug coadministered with voriconazole 200 mg, po from day 21 to day 30; format: ADME, organism-based; conditions: in vivo; outline: as §1
[3] = Cmax in human at 400 mg, po bid from day 11 to day 20 pretreated with voriconazole 400 mg, po bid on day 1 and 200 mg, po bid on day 2 and 3 followed by washout from day 4 to day 10 followed by 400 mg, po of drug coadministered with voriconazole 200 mg, po from day 21 to day 30; format: ADME, organism-based; design: dose 400 mg, route oral; conditions: in vivo; outline: as §1
[4] = Cmax in human at 100 mg, po bid from day 11 to day 20 pretreated with voriconazole 400 mg, po bid on day 1 and 200 mg, po bid on day 2 and 3 followed by washout from day 4 to day 10; format: ADME, organism-based; design: dose 100 mg, route oral; conditions: in vivo; outline: as §1
[5] = Tmax in human at 400 mg, po bid from day 11 to day 20 pretreated with voriconazole 400 mg, po bid on day 1 and 200 mg, po bid on day 2 and 3 followed by washout from day 4 to day 10; format: ADME, organism-based; conditions: in vivo; outline: as §1
[6] = AUC (0 to 12 hrs) in human at 100 mg, po bid from day 11 to day 20 pretreated with voriconazole 400 mg, po bid on day 1 and 200 mg, po bid on day 2 and 3 followed by washout from day 4 to day 10 followed by 100 mg, po of drug coadministered with voriconazole 200 mg, po from day 21 to day 30; format: ADME, organism-based; design: dose 100 mg, time < 12 hr, route oral; conditions: plasma; outline: as §1
[7] = Tmax in human at 400 mg, po bid from day 11 to day 20 pretreated with placebo from day 1 to day 3 followed by washout from day 4 to day 10 followed by 400 mg, po of drug coadministered with placebo from day 21 to day 30; format: ADME, organism-based; conditions: in vivo; outline: as §1
[8] = Cmax in human at 400 mg, po bid from day 11 to day 20 pretreated with placebo from day 1 to day 3 followed by washout from day 4 to day 10; format: ADME, organism-based; design: dose 400 mg, route oral; conditions: in vivo; outline: as §1
[9] = AUC (0 to 12 hrs) in human at 100 mg, po bid from day 11 to day 20 pretreated with voriconazole 400 mg, po bid on day 1 and 200 mg, po bid on day 2 and 3 followed by washout from day 4 to day 10; format: ADME, organism-based; design: dose 100 mg, time < 12 hr, route oral; conditions: plasma; outline: as §1
[10] = AUC (0 to 12 hrs) in human at 400 mg, po bid from day 11 to day 20 pretreated with placebo from day 1 to day 3 followed by washout from day 4 to day 10 followed by 400 mg, po of drug coadministered with placebo from day 21 to day 30; format: ADME, organism-based; design: dose 400 mg, time < 12 hr, route oral; conditions: plasma; outline: as §1
[11] = Cmax in human at 400 mg, po bid from day 11 to day 20 pretreated with placebo from day 1 to day 3 followed by washout from day 4 to day 10 followed by 400 mg, po of drug coadministered with placebo from day 21 to day 30; format: ADME, organism-based; design: dose 400 mg, route oral; conditions: in vivo; outline: as §1
[12] = AUC (0 to 12 hrs) in human at 400 mg, po bid from day 11 to day 20 pretreated with voriconazole 400 mg, po bid on day 1 and 200 mg, po bid on day 2 and 3 followed by washout from day 4 to day 10; format: ADME, organism-based; design: dose 400 mg, time < 12 hr, route oral; conditions: plasma; outline: as §1
[13] = Tmax in human at 100 mg, po bid from day 11 to day 20 pretreated with voriconazole 400 mg, po bid on day 1 and 200 mg, po bid on day 2 and 3 followed by washout from day 4 to day 10; format: ADME, organism-based; conditions: in vivo; outline: as §1
[14] = AUC (0 to 12 hrs) in human at 400 mg, po bid from day 11 to day 20 pretreated with placebo from day 1 to day 3 followed by washout from day 4 to day 10; format: ADME, organism-based; design: dose 400 mg, time < 12 hr, route oral; conditions: plasma; outline: as §1
[15] = Tmax in human at 100 mg, po bid from day 11 to day 20 pretreated with voriconazole 400 mg, po bid on day 1 and 200 mg, po bid on day 2 and 3 followed by washout from day 4 to day 10 followed by 100 mg, po of drug coadministered with voriconazole 200 mg, po from day 21 to day 30; format: ADME, organism-based; conditions: in vivo
[16] = Cmax in human at 100 mg, po bid from day 11 to day 20 pretreated with voriconazole 400 mg, po bid on day 1 and 200 mg, po bid on day 2 and 3 followed by washout from day 4 to day 10 followed by 100 mg, po of drug coadministered with voriconazole 200 mg, po from day 21 to day 30; format: ADME, organism-based; design: dose 100 mg, route oral; conditions: in vivo; outline: as §1
[17] = Cmax in human at 400 mg, po bid from day 11 to day 20 pretreated with voriconazole 400 mg, po bid on day 1 and 200 mg, po bid on day 2 and 3 followed by washout from day 4 to day 10; format: ADME, organism-based; design: dose 400 mg, route oral; conditions: in vivo; outline: as §1
[18] = Tmax in human at 400 mg, po bid from day 11 to day 20 pretreated with placebo from day 1 to day 3 followed by washout from day 4 to day 10; format: ADME, organism-based; conditions: in vivo; outline: as §1
[19] = Tmax in human at 400 mg, po bid on day 1 and 200 mg, po bid on day 2 and 3 measured after 3 days; format: ADME, organism-based; conditions: in vivo
Outline: (§2)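 Healthy male volunteers. […] Plasma was sampled on days 3 and 30 at 0.5–12 h postdose. Samples were solid-phase extracted and assayed by LC/MS/MS (range 10 to 2,500 ng/ml). Cmax and Tmax were read directly from the data; AUC0-12 was noncompartmental.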

[20] = AUC (0 to 12 hrs) in human at 400 mg, po bid on day 1 and 200 mg, po bid on day 2 and 3 measured after 3 days; format: ADME, organism-based; design: dose 400 mg, time < 12 hr, route oral; conditions: plasma; outline: as §2
[21] = Cmax in human at 400 mg, po bid on day 1 and 200 mg, po bid on day 2 and 3 followed by 7 days of washout period then treated with ritonavir 100 mg, po for 10 days followed by 200 mg, po of drug coadministered with 100 mg, po ritonavir till day 30; format: ADME, organism-based; design: dose 400 mg, route oral; conditions: in vivo; outline: as §2
Homo sapiens [22] = experiment: Toxicity in human assessed as mortality at 400 mg, po bid on day 1 and 200 mg, po bid on day 2 and 3 measured after 3 days; format: organism-based; conditions: in vivo, 72 h
Outline: (§3)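 Healthy male subjects were followed for adverse events throughout dosing. Vital signs and 12-lead ECGs were recorded predose and 1, 3 and 8 h after the morning voriconazole dose on days 1, 3, 11, 15, 20, 21, 25 and 30. The baseline was the mean of triplicate day-1 predose ECGs. Safety data were summarized descriptively.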

Homo sapiens [23] = experiment: Decrease in Cmax of ritonavir in human at 400 mg, po bid on day 1 and 200 mg, po bid on day 2 and 3 followed by 7 days of washout period then treated with ritonavir 100 mg, po for 10 days followed by 200 mg, po of drug coadministered with ritonavir 100 mg, po till day 30; format: ADME, organism-based; conditions: in vivo
[24] = Tmax in human at 400 mg, po bid on day 1 and 200 mg, po bid on day 2 and 3 followed by 7 days of washout period then treated with ritonavir 400 mg, po for 10 days followed by 200 mg, po of drug coadministered with 400 mg, po ritonavir till day 30; format: ADME, organism-based; conditions: in vivo; outline: as §2
[25] = Tmax in human at 400 mg, po bid on day 1 and 200 mg, po bid on day 2 and 3 followed by 7 days of washout period then treated with ritonavir 100 mg, po for 10 days followed by 200 mg, po of drug coadministered with 100 mg, po ritonavir till day 30; format: ADME, organism-based; conditions: in vivo; outline: as §2
[26] = Cmax in human at 400 mg, po bid on day 1 and 200 mg, po bid on day 2 and 3 followed by 7 days of washout period then treated with ritonavir 400 mg, po for 10 days followed by 200 mg, po of drug coadministered with 400 mg, po ritonavir till day 30; format: ADME, organism-based; design: dose 400 mg, route oral; conditions: in vivo; outline: as §2
Homo sapiens [27] = experiment: Toxicity in human assessed as serious adverse events at 400 mg, po bid on day 1 and 200 mg, po bid on day 2 and 3 measured after 3 days; format: organism-based; conditions: in vivo, 72 h; outline: as §3
Homo sapiens [28] = experiment: Toxicity in human assessed as mortality at 400 mg, po bid on day 1 and 200 mg, po bid on day 2 and 3 followed by 7 days of washout period then treated with ritonavir 400 mg, po for 10 days followed by 200 mg, po of drug coadministered with ritonavir 400 mg, po till day 30; format: organism-based; conditions: in vivo; outline: as §3
[29] = AUC (0 to 12 hrs) in human at 400 mg, po bid on day 1 and 200 mg, po bid on day 2 and 3 followed by 7 days of washout period then treated with ritonavir 100 mg, po for 10 days followed by 200 mg, po of drug coadministered with 100 mg, po ritonavir till day 30; format: ADME, organism-based; design: time < 12 hr, dose 400 mg, route oral; conditions: plasma; outline: as §2
Homo sapiens [30] = experiment: Toxicity in human assessed as serious adverse events at 400 mg, po bid on day 1 and 200 mg, po bid on day 2 and 3 followed by 7 days of washout period then treated with ritonavir 100 mg, po for 10 days followed by 200 mg, po of drug coadministered with ritonavir 100 mg, po till day 30; format: organism-based; conditions: in vivo; outline: as §3
Homo sapiens [31] = experiment: Toxicity in human assessed as mortality at 400 mg, po bid on day 1 and 200 mg, po bid on day 2 and 3 followed by 7 days of washout period then treated with ritonavir 100 mg, po for 10 days followed by 200 mg, po of drug coadministered with ritonavir 100 mg, po till day 30; format: organism-based; conditions: in vivo; outline: as §3
[32] = Cmax in human at 400 mg, po bid on day 1 and 200 mg, po bid on day 2 and 3 measured after 3 days; format: ADME, organism-based; design: dose 400 mg, route oral; conditions: in vivo; outline: as §2
Homo sapiens [33] = experiment: Toxicity in human assessed as serious adverse events at 400 mg, po bid on day 1 and 200 mg, po bid on day 2 and 3 followed by 7 days of washout period then treated with ritonavir 400 mg, po for 10 days followed by 200 mg, po of drug coadministered with ritonavir 400 mg, po till day 30; format: organism-based; conditions: in vivo; outline: as §3
[34] = AUC (0 to 12 hrs) in human at 400 mg, po bid on day 1 and 200 mg, po bid on day 2 and 3 followed by 7 days of washout period then treated with ritonavir 400 mg, po for 10 days followed by 200 mg, po of drug coadministered with 400 mg, po ritonavir till day 30; format: ADME, organism-based; design: time < 12 hr, dose 400 mg, route oral; conditions: plasma; outline: as §2

AUC at 12 h [1]: 65900 ng·h/mL
Tmax [2]: 1 h
Cmax [3]: 10400 ng/mL
Cmax [4]: 1410 ng/mL
Tmax [5]: 1.5 h
AUC at 12 h [6]: 6430 ng·h/mL
Tmax [7]: 1 h
Cmax [8]: 10500 ng/mL
AUC at 12 h [9]: 7810 ng·h/mL
AUC at 12 h [10]: 58400 ng·h/mL
Cmax [11]: 10200 ng/mL
AUC at 12 h [12]: 68000 ng·h/mL
Tmax [13]: 1 h
AUC at 12 h [14]: 65300 ng·h/mL
Tmax [15]: 3 h
Cmax [16]: 992 ng/mL
Cmax [17]: 10700 ng/mL
Tmax [18]: 1 h
SMILES: CC(C)c1nc(CN(C)C(=O)N[C@H](C(=O)N[C@@H](Cc2ccccc2)C[C@H](O)[C@H](Cc2ccccc2)NC(=O)OCc2cncs2)C(C)C)cs1 [RITONAVIR]

SMILES: C[C@@H](c1ncncc1F)[C@](O)(Cn1cncn1)c1ccc(F)cc1F [VORICONAZOLE]
Tmax [19]: 1.5 h
AUC at 12 h [20]: 26500 ng·h/mL
Cmax [21]: 2810 ng/mL
Activity (Homo sapiens [22]): Non-toxic
Activity (Homo sapiens [23]): Non-toxic
Tmax [24]: 1 h
Tmax [25]: 1.5 h
Cmax [26]: 1220 ng/mL
Activity (Homo sapiens [27]): Non-toxic
Activity (Homo sapiens [28]): Non-toxic
AUC at 12 h [29]: 19500 ng·h/mL
Activity (Homo sapiens [30]): Non-toxic
Activity (Homo sapiens [31]): Non-toxic
Cmax [32]: 3360 ng/mL
Activity (Homo sapiens [33]): Non-toxic
AUC at 12 h [34]: 4250 ng·h/mL
